In ChEMBL document CHEMBL4428107 (Bioorg Med Chem, 2016):

Key:
Histone deacetylase 2 = Histone deacetylase 2 (Homo sapiens, UniProt Q92769); assay: Inhibition of full length recombinant human HDAC2 expressed in baculovirus expression system using fluorogenic peptide RHKK(Ac) as substrate by fluorescence assay
HCT-116 = assay: Antiproliferative activity against human HCT116 cells assessed as reduction in cell viability after 72 hrs by MTS-PMS assay; type: functional; conditions: Homo sapiens, HCT-116, 72 h
Method in brief: (§1)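 MTS-PMS viability test. Cells were seeded at 3,000/well and left 24 h at 37 °C, 5% CO2, then exposed to compound for 72 h. Screening was at 50 μM for HCT116 and MCF-7 and […], with final DMSO ≤1%. MTS:PMS was mixed 20:1, added for 3 h, and absorbance read at 490 nm. At least two independent runs were done, each in triplicate.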

MCF7 = assay: Antiproliferative activity against human MCF7 cells assessed as reduction in cell viability after 72 hrs by MTS-PMS assay; conditions: MCF7, 72 h
MDA-MB-231 = assay: Antiproliferative activity against human MDA-MB-231 cells assessed as reduction in cell viability after 72 hrs by MTS-PMS assay; type: functional; conditions: MDA-MB-231, 72 h; method in brief: as §1
MOLT-4 = assay: Antiproliferative activity against human MOLT4 cells assessed as reduction in cell viability after 70 hrs by Quanti-blue assay; type: functional; conditions: Homo sapiens, MOLT-4, 70 h
Method in brief: (§2)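 Quanti-Blue viability kit. HuT-78 and Molt-4 cells were grown in RPMI-1640 and seeded at 10^5 cells/mL. Compounds were screened at 50 μM for 70 h, with detection reagent present for the final 2 h. Fluorescence was read at ex 530/em 590 nm. IC50 from dose-response came from linear regression. Three independent runs.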

HuT78 = assay: Antiproliferative activity against human HUT78 cells assessed as reduction in cell viability after 70 hrs by Quanti-blue assay; type: functional; conditions: Homo sapiens, HuT78, 70 h; method in brief: as §2
[1] = Antiproliferative activity against human PBMC assessed as reduction in cell viability after 70 hrs by Quanti-blue assay; type: cell-based
Method in brief: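 QB fluorescence viability assay; hPBMCs purified by density centrifugation from purchased human blood, stored frozen, resuspended in RPMI-1640 with 10% heat-inactivated FBS, HEPES, pyruvate, non-essential amino acids and BME; seeded at 10^6 cells/mL. Compounds at 50 μM, 70 h plus 2 h with detection reagent; λex 530/λem 590 nm. Three independent repeats.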

[2] = Immunomodulatory activity in human TALL-104 cells assessed as effect on degranulation by measuring augmentation of CD3-stimulated anti-LAMP fluorescence at 100 uM preincubated for 30 mins followed by anti-LAMP addition and incubated for 50 mins in the dark by flow cytometric analysis relative to control; type: functional

Histone deacetylase 2, sequence (Q92769 whole entry): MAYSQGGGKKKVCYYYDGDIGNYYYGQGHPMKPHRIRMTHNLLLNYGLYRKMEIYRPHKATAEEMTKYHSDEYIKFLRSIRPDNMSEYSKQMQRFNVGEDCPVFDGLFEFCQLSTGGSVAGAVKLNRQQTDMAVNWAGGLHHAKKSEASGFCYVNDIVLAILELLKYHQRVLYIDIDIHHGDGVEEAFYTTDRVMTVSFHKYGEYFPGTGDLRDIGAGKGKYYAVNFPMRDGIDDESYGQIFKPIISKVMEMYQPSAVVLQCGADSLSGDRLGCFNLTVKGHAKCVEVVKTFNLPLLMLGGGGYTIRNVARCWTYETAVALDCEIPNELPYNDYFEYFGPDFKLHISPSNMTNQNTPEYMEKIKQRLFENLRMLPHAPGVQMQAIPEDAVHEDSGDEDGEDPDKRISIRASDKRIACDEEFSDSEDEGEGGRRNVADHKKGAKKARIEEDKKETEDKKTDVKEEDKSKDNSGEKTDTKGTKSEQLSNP

SMILES: CCOC(=O)NCCCC(=O)NCCc1cccc(F)c1
- IC50 (Histone deacetylase 2): > 1 µM
- GI50 (HCT-116): > 50 µM
- GI50 (MCF7): > 50 µM
- GI50 (MDA-MB-231): > 50 µM
- GI50 (MOLT-4): > 50 µM
- GI50 (HuT78): > 50 µM
- GI50 at 70 h [1]: > 50 µM
- Activity [2]: 90%

SMILES: CCCC(=O)NCCCC(=O)NCCc1ccccc1
- IC50 (Histone deacetylase 2): > 1 µM
- GI50 (HCT-116): > 50 µM
- GI50 (MCF7): > 50 µM
- GI50 (MDA-MB-231): > 50 µM
- GI50 (MOLT-4): > 50 µM
- GI50 (HuT78): > 50 µM
- GI50 at 70 h [1]: > 50 µM
- Activity [2]: 101%

SMILES: CCOC(=O)NCCCC(=O)N[C@@H](Cc1ccccc1)C(=O)OC
- IC50 (Histone deacetylase 2): > 1 µM
- GI50 (HCT-116): > 50 µM
- GI50 (MCF7): > 50 µM
- GI50 (MDA-MB-231): > 50 µM
- GI50 (MOLT-4): > 50 µM
- GI50 (HuT78): > 50 µM
- GI50 at 70 h [1]: > 50 µM
- Activity [2]: 90%

SMILES: CCOC(=O)NCCCCC(=O)NCCc1ccccc1
- IC50 (Histone deacetylase 2): > 1 µM
- GI50 (HCT-116): > 50 µM
- GI50 (MCF7): > 50 µM
- GI50 (MDA-MB-231): > 50 µM
- GI50 (MOLT-4): > 50 µM
- GI50 (HuT78): > 50 µM
- GI50 at 70 h [1]: > 50 µM
- Activity [2]: 83%

SMILES: CCOC(=O)NCCCC(=O)OCCc1ccccc1
- IC50 (Histone deacetylase 2): > 1 µM
- GI50 (HCT-116): > 50 µM
- GI50 (MCF7): > 50 µM
- GI50 (MDA-MB-231): > 50 µM
- GI50 (MOLT-4): > 50 µM
- GI50 (HuT78): > 50 µM
- GI50 at 70 h [1]: > 50 µM
- Activity [2]: 88%
